For test [1], the system named is T790M/L858R double mutant over wild-type EGFR. Particulars: cited from earlier work.
The test system of test [2] is A549 cells. The test is described as follows: cells. It counts as cell-based, human. Particulars: read-out: Anti-proliferative activity IC50, A549.
The subject of test [3] is A549 cells. The test can be described thus: Acridine orange. Particulars: A549, AO single staining. The format is cell-based, human.
For test [4], the system named is MCF-7 cells. The test can be described thus: MTT anti-proliferative assay, MCF-7. It counts as cell-based, human. Particulars: read-out: Anti-proliferative activity IC50, MCF-7. In general terms: Tetrazolium assays rely on reduction of a dye to a coloured formazan, in cell work by metabolically active cells.
The subject of test [5] is HepG2 cells. The test is described as follows: MTT anti-proliferative assay, HepG2. The format is cell-based, human. The note with it: read-out: Anti-proliferative activity IC50, HepG2.
In test [6] the test system is A549 cells. The test can be described thus: Cell cycle distribution by flow cytometry. It counts as cell-based, human. On the technique in general: A flow cytometer gives signals particle by particle.
The test system of test [7] is H1975 cells. The format is cell-based, human. Particulars: for IC50: read-out: Anti-proliferative activity IC50, H1975, 72 h; for IC50 / inhibitory activity against H1975 cells (in words): H1975, MTT.
For test [8], the system named is A549 cells. The test can be described thus: Annexin V-FITC/PI apoptosis assay by flow cytometry. It counts as cell-based, human. The note with it: A549, 2.5 μM, 48 h; untreated control 12.18%. A digest of the protocol:
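A549 cells seeded at 1 × 10^6 cells/well in RPMI 1640 and exposed to test compound for 48 h. Cells stained with Annexin V-FITC and propidium iodide for 30 min at 4 °C in the dark, then analysed by flow cytometry to give quadrant populations.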

The values below come from paper PMC6282443 (Journal of Enzyme Inhibition and Medicinal Chemistry, 2018).

“Also recorded” adds a separate entry of the source. Like-named read-outs stand apart in the source and are kept apart here.

`C=CC(=O)Nc1cc(Nc2nccc(-c3cn(C)c4ccccc34)n2)c(OC)cc1N(C)CCN(C)C` [AZD9291]: in test [1], the “selectivity for the T790M/L858R double mutant over wild-type EGFR” value is given as 200 fold.
`O=C(N/N=C/c1cnc(N2CCCC2)nc1)Nc1cc2c(Nc3ccc(F)c(Cl)c3)ncnc2cc1O[C@H]1CCOC1` [Compound 14, (S,E)-N-(4-((3-chloro-4-fluorophenyl)amino)-7-((tetrahydrofuran-3-yl)oxy)quinazolin-6-yl)-2-((2-(pyrrolidin-1-yl)pyrimidin-5-yl)methylene)hydrazine-1-carboxamide]: the IC50 stood at 5.9 ± 0.25 µM in test [2] (Homo sapiens, A549, 72 h); 2.37 ± 0.34 µM in test [4] (Homo sapiens, MCF7, 72 h); 4.63 ± 0.36 µM in test [5] (Homo sapiens, HepG2, 72 h). Moreover, the “induction of A549 cell apoptosis by AO staining (in words)” value in test [3] is “can induce A549 cell apoptosis”. In addition, in test [6] (A549), the “cell cycle arrest phase (in words)” value is “S phase arrest; also recorded: arrested the cell cycle at the S phase”. Also, the “proportion of cells in S phase” value in test [6] (A549, 2.5 μM) was 50.68%. Further, the “proportion of cells in G0/G1 phase” value in test [6] (A549, 2.5 μM, control 26.57%) worked out at 23.62%. Further, the “proportion of cells in G2/M phase” value in test [6] (A549, 2.5 μM, control 29.4%) was determined as 25.7%. Moreover, the “G0/G1 (%)” value in test [6] (A549, 25 μM, 48 h, DMSO 26.57) came to 23.62%. In addition, in test [6] (A549, 25 μM, 48 h, DMSO 29.40), the “G2/M (%)” value came to 25.70%. The “S (%)” value in test [6] (A549, 25 μM, 48 h, DMSO 44.03) came out at 50.68%. The “selectivity for H1975 cells (in words)” value in test [7] (versus HepG2, A549, MCF-7) is reported as “slight selectivity”. For the same molecule, the “apoptotic cells (early + late)” value in test [8] was found to be 34.9%.
As for `COc1cc2ncnc(Nc3ccc(Cl)c(F)c3)c2cc1NC(=O)N/N=C/c1ccc(OCCN2CCOCC2)cc1` [Compound 35, (E)-N-(4-((4-chloro-3-fluorophenyl)amino)-7-methoxyquinazolin-6-yl)-2-(4-(2-morpholinoethoxy)benzylidene) hydrazine-1-carboxamide], the concentration for half-maximal inhibition (IC50) in test [2] (A549, MTT, 72 h) worked out at 19.5 ± 1.35 µM; in test [4] (MCF-7, MTT, 72 h) it was 21.8 ± 1.34 µM; in test [5] (HepG2, MTT, 72 h) it was 16.5 ± 1.42 µM; in test [7], 25.2 ± 1.35 µM.
For the molecule `COc1cc2ncnc(Nc3ccc(F)c(Cl)c3)c2cc1NC(=O)N/N=C/c1ccc(OCCN2CCN(C)CC2)cc1` [Compound 36, (E)-N-(4-((3-chloro-4-fluoropheny)amino)-7-methoxyquinazolin-6-yl)-2-(4-(2-(4-methylpiperazin-1-yl)ethoxy)benzylidene)hydrazine-1-carboxamide], the IC50 in test [2] (A549, MTT, 72 h) worked out at 11.4 ± 1.07 µM; in test [4] (MCF-7, MTT, 72 h) it was 6.2 ± 0.81 µM; in test [5] (HepG2, MTT, 72 h), 10.2 ± 1.09 µM; in test [7], 24.7 ± 1.86 µM. In addition, the “inhibitory activity against H1975 cells (in words)” value (from here on “inhibitory activity”) in test [7] was “poorer cellular activity”.
Regarding `CN(C)CCOc1ccc(/C=N/NC(=O)Nc2cc3c(Nc4ccc(F)c(Cl)c4)ncnc3cc2O[C@H]2CCOC2)cc1` [Compound 37, (S,E)-N-(4-((3-chloro-4-fluoropheny)amino)-7-((tetrahydrofuran-3-yl)oxy)quinazolin-6-yl)-2-(4-(2-(dimethylamino)ethoxy)benzylidene)hydrazine-1-carboxamide], the IC50 in test [2] (A549, MTT, 72 h) is 14.7 ± 1.35 µM; in test [4] (MCF-7, MTT, 72 h), 11.7 ± 1.34 µM; in test [5] (HepG2, MTT, 72 h), 8.2 ± 0.81 µM; in test [7], 10.2 ± 1.12 µM. Further, in test [7], the “inhibitory activity” value is “moderate inhibitory activity”.
On to `O=C(N/N=C/c1ccc(OCCN2CCCC2)cc1)Nc1cc2c(Nc3ccc(F)c(Cl)c3)ncnc2cc1O[C@H]1CCOC1` [Compound 39, (S,E)-N-(4-((3-chloro-4-fluoropheny)amino)-7-((tetrahydrofuran-3-yl)oxy)quinazolin-6-yl)-2-(4-(2-(pyrrolidin-1-yl)ethoxy)benzylidene)hydrazine-1-carboxamide], for which the IC50 in test [2] (A549, MTT, 72 h) was 63.9 ± 5.35 µM; in test [4] (MCF-7, MTT, 72 h) it was 64.8 ± 5.35 µM; in test [5] (HepG2, MTT, 72 h), 67.3 ± 6.24 µM; in test [7], above 100 µM.
Turning to `O=C(N/N=C/c1ccc(OCCN2CCCCC2)cc1)Nc1cc2c(Nc3ccc(F)c(Cl)c3)ncnc2cc1O[C@H]1CCOC1` [Compound 40, (S,E)-N-(4-((3-chloro-4-fluoropheny)amino)-7-((tetrahydrofuran-3-yl)oxy)quinazolin-6-yl)-2-(4-(2-(piperidin-1-yl)ethoxy)benzylidene)hydrazine-1-carboxamide], the IC50 came out at 24.2 ± 1.24 µM in test [2] (A549, MTT, 72 h); 24.2 ± 1.23 µM in test [4] (MCF-7, MTT, 72 h); 17.4 ± 1.24 µM in test [5] (HepG2, MTT, 72 h); 35.3 ± 2.35 µM in test [7].
For `O=C(N/N=C/c1ccc(OCCN2CCOCC2)cc1)Nc1cc2c(Nc3ccc(F)c(Cl)c3)ncnc2cc1O[C@H]1CCOC1` [Compound 41, (S,E)-N-(4-((3-chloro-4-fluoropheny)amino)-7-((tetrahydrofuran-3-yl)oxy)quinazolin-6-yl)-2-(4-(2-morpholinoethoxy)benzylidene)hydrazine-1-carboxamide], the IC50 in test [2] (A549, MTT, 72 h) came out at 37.8 ± 2.54 µM; in test [4] (MCF-7, MTT, 72 h), 28.8 ± 1.29 µM; in test [5] (HepG2, MTT, 72 h) it was 40.2 ± 3.04 µM; in test [7], 25.5 ± 1.44 µM.
For `COc1cc2ncnc(Nc3ccc(F)c(Cl)c3)c2cc1NC(=O)N/N=C/c1ccc(OCCCN2CCCCC2)cc1` [Compound 46, (E)-N-(4-((3-chloro-4-fluoropheny)amino)-7-methoxyquinazolin-6-yl)-2-(4-(3-(piperidin-1-yl)propoxy)benzylidene)hydrazine-1-carboxamide], the IC50 in test [2] (A549, MTT, 72 h) was found to be 4.01 ± 0.56 µM; in test [4] (MCF-7, MTT, 72 h), 6.85 ± 0.65 µM; in test [5] (HepG2, MTT, 72 h), 9.58 ± 0.94 µM; in test [7] it was 3.1 ± 0.49 µM.
Consider `COc1cc2ncnc(Nc3ccc(F)c(Cl)c3)c2cc1NC(=O)N/N=C/c1ccc(OCCCN2CCOCC2)cc1` [Compound 47, (E)-N-(4-((3-chloro-4-fluoropheny)amino)-7-methoxyquinazolin-6-yl)-2-(4-(3-morpholinopropoxy)benzylidene)hydrazine-1-carboxamide], for which the half-maximal inhibitory concentration (IC50) in test [2] (A549, MTT, 72 h) was 34.8 ± 1.26 µM; in test [4] (MCF-7, MTT, 72 h), 27.5 ± 1.29 µM; in test [5] (HepG2, MTT, 72 h), 28.4 ± 1.78 µM; in test [7], 41.2 ± 2.07 µM.
For “(E)-N-(4-((3-chloro-4-fluoropheny)amino)-7-methoxyquinazolin-6-yl)-2-(4-(2-(pyrrolidin-1-yl)ethoxy)benzylid ene)hydrazine-1-carboxamide [Compound 33]” the same measures were 36.4 ± 2.78 µM, 44.2 ± 3.75 µM, 46.7 ± 4.46 µM and 49.3 ± 4.68 µM.
Turning to “(E)-N-(4-((3-chloro-4-fluoropheny)amino)-7-methoxyquinazolin-6-yl)-2-(4-(3-(4-methylpiperazin-1-yl)propoxy) benzylidene)hydrazine-1-carboxamide [Compound 48]”, the 50% inhibitory concentration (IC50) is 2.96 ± 0.36 µM in test [2] (A549, MTT, 72 h); 12.2 ± 0.89 µM in test [4] (MCF-7, MTT, 72 h); 14.5 ± 1.27 µM in test [5] (HepG2, MTT, 72 h); 10.2 ± 1.26 µM in test [7]. The “inhibitory activity” value in test [7] is “moderate inhibitory activity”.
For the molecule “(E)-N-(4-((3-chloro-4-fluoropheny)amino)-7-methoxyquinazolin-6-yl)-2-(4-(3-(dimethylamino)propoxy)benzyl idene)hydrazine-1-carboxamide [Compound 43]”, the IC50 in test [2] (A549, MTT, 72 h) is 43.1 ± 3.34 µM; in test [4] (MCF-7, MTT, 72 h), above 100 µM; in test [5] (HepG2, MTT, 72 h), above 100 µM; in test [7], above 100 µM.
For “(E)-N-(4-((3-chloro-4-fluoropheny)amino)-7-methoxyquinazolin-6-yl)-2-(4-(3-(pyrrolidin-1-yl)propoxy)benzyli dene)hydrazine-1-carboxamide [Compound 45]”, the IC50 in test [2] (A549, MTT, 72 h) stood at 23.2 ± 1.47 µM; in test [4] (MCF-7, MTT, 72 h), 16.9 ± 1.34 µM; in test [5] (HepG2, MTT, 72 h), 24.5 ± 1.27 µM; in test [7], 38.2 ± 1.23 µM.
As for “(S,E)-N-(4-((3-chloro-4-fluoropheny)amino)-7-((tetrahydrofuran-3-yl)oxy)quinazolin-6-yl)-2-(4-(2-(4-methylpi perazin-1-yl)ethoxy)benzylidene)hydrazine-1-carboxamide [Compound 42]”, the IC50 in test [2] (A549, MTT, 72 h) was determined as 2.52 ± 0.54 µM; in test [4] (MCF-7, MTT, 72 h) it was 10.8 ± 0.68 µM; in test [5] (HepG2, MTT, 72 h) it was 13.4 ± 0.54 µM; in test [7], 11.2 ± 1.34 µM. Further, in test [7], the “inhibitory activity” value was “moderate inhibitory activity”.
“(S,E)-N-(4-((3-chloro-4-fluoropheny)amino)-7-((tetrahydrofuran-3-yl)oxy)quinazolin-6-yl)-2-(4-(2-(diethylamin o)ethoxy)benzylidene)hydrazine-1-carboxamide [Compound 38]”: the half-inhibitory concentration (IC50) is 3.01 ± 0.54 µM in test [2] (A549, MTT, 72 h); 1.99 ± 0.68 µM in test [4] (MCF-7, MTT, 72 h); 1.91 ± 0.34 µM in test [5] (HepG2, MTT, 72 h); above 100 µM in test [7]. Also, the “inhibitory activity” value in test [7] was “poorer cellular activity”.
As to “(S,E)-N-(4-((3-chloro-4-fluorophenyl)amino)-7-((tetrahydrofuran-3-yl)oxy)quinazolin-6-yl)-2-(4-(3-(diethylamin o)propoxy)benzylidene)hydrazine-1-carboxamide [Compound 49]”, the IC50 was 9.48 ± 0.86 µM in test [2] (A549, MTT, 72 h); 6.21 ± 0.68 µM in test [4] (MCF-7, MTT, 72 h); 5.04 ± 0.64 µM in test [5] (HepG2, MTT, 72 h); 32.8 ± 1.27 µM in test [7]. The “inhibitory activity” value in test [7] was “poorer cellular activity”.

By IC50 is commonly meant the midpoint of a concentration-inhibition curve.
